According to the RNAGym collection of RNA variant scans (doi:10.1126/science.aae0568):
This sample holds only a part of the variants without activity.

B1: tRNA (parent)
chain: GUUCCGUUGGCGUAAUGGUAACGCGUCUCCCUCCUAAGGAGAAGACUGCGGGUUCGAGUCCCGUACGGAACG

Variants of: B1
Assay: yeast fitness relative to wild type (ratio to wild type); higher = fitter; tRNA-Arg(CCU), competitive growth, 37 C, YPD
Outline: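 The tRNA-Arg(CCU) gene variants were made by chemical synthesis with a 3% per-site mutation rate at 69 sites and inserted at the native genomic locus of Saccharomyces cerevisiae. After pooling, the strains were competed in YPD at 37°C for 24 hours in six parallel replicates. Gene amplicons from the start population and each end population were read by 100-nucleotide paired-end sequencing, and Darwinian fitness relative to wild type was taken from genotype frequency changes. Genotypes needed ≥ 100 starting reads, and estimates < 0.5 were set to 0.5.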
GUUCCGUUGGCGUAAUGGUAACGCGUCUCCCUCCUAAGGAGAAGACUGAGGGUUCGUGUCCCGUACGGAACG [C49A A57U] showed a yeast fitness of 0.55.
For GUUCCGUUGGCGUAAUGGUAACGCGUCUCCCUCCUAAGGAGAAGACUGAGGGUUCGAGUUCCGUACGCAACG [C49A C60U G68C], the yeast fitness was no more than 0.5.
GUUCCGUUGGCGUAAUGGUAACGCGUCUCCCUCCUAAGGAGAAGACUGAGGGUUCAUGUCCCGUACGGAACG [C49A G56A A57U] gave a yeast fitness of no more than 0.5.
In the case of GUUCCGUUGGCGUAAUGGUAACGCGUCUCCCUCCUAAGGAGAAGACUCCGGGUUCGAGUCCCGUACGUAACG [G48C G68U], the yeast fitness is reported as 0.771.
For GUUCCGUUGGCGUAAUGGUAACGCGUCUCCCUCCUAAGGAGAAGACUCCGGGUUCGAGUCCCGUACGCAACG [G48C G68C], the yeast fitness was 0.789.
For GUUCCGUUGGCGUAAUGGUAACGCGUCUCCCUCCUAAGGAGAAGACUCCGGCUUUGAGUCCCGUACGGAACG [G48C G52C C55U], the yeast fitness was no more than 0.5.
GUUCCGUUGGCGUAAUGGUAACGCGUCUCCCUCCUAAGGAGAAGACUGGGGGUUCGCGUCCCGUACGGAGCG [C49G A57C A70G] gave a yeast fitness of 0.552.
For GUUCCGUUGGCGUAAUGGUAACGCGUCUCCCUCCUAAGGAGAAGACUGGGGGUUCAAGUCCCAUACGGAACG [C49G G56A G63A], the yeast fitness was 0.584.
With GUUCCGUUGGCGUAAUGGUAACGCGUCUCCCUCCUAAGGAGAAGACUGAGGGUUCGAGUCCCGUACUGAACG [C49A G67U] the yeast fitness was 0.746.
In the case of GUUCCGUUGGCGUAAUGGUAACGCGUCUCCCUCCUAAGGAGAAGACUGGGGGUUCGAGUCCCGUAAGGAACG [C49G C66A], the yeast fitness is reported as 0.654.
GUUCCGUUGGCGUAAUGGUAACGCGUCUCCCUCCUAAGGAGAAGACUGACGGUUCGAGUCCCGUACGGAACG [C49A G50C] showed a yeast fitness of 0.572.
For GUUCCGUUGGCGUAAUGGUAACGCGUCUCCCUCCUAAGGAGAAGACUCCGGGUUCGAGUCCCGGACGGAACG [G48C U64G], the yeast fitness was 0.714.
GUUCCGUUGGCGUAAUGGUAACGCGUCUCCCUCCUAAGGAGAAGACUGGGGGUUCGAGUCCCCUACGGUACG [C49G G63C A69U] gave a yeast fitness of 0.651.
GUUCCGUUGGCGUAAUGGUAACGCGUCUCCCUCCUAAGGAGAAGACUGAGGGUUCGAGUCCCGUACGGACCG [C49A A70C] gave a yeast fitness of 0.743.
With GUUCCGUUGGCGUAAUGGUAACGCGUCUCCCUCCUAAGGAGAAGACUCCGGGUUCGAGUCCCCUACGGACCG [G48C G63C A70C] the yeast fitness was no more than 0.5.
For GUUCCGUUGGCGUAAUGGUAACGCGUCUCCCUCCUAAGGAGAAGACUGAGGGUUUGAGUCCCGUACGGAACG [C49A C55U], the yeast fitness was 0.606.
GUUCCGUUGGCGUAAUGGUAACGCGUCUCCCUCCUAAGGAGAAGACUGGGAGUUCGAGUCCCGUACGGAACG [C49G G51A] gave a yeast fitness of 0.637.
With GUUCCGUUGGCGUAAUGGUAACGCGUCUCCCUCCUAAGGAGAAGACUGGGGAUUCGAGUCGCGUACGGAACG [C49G G52A C61G] the yeast fitness was 0.534.
Work on GUUCCGUUGGCGUAAUGGUAACGCGUCUCCCUCCUAAGGAGAAGACUGAGGGUUCGAGUCCCCUACGGGACG [C49A G63C A69G] yielded a yeast fitness of no more than 0.5.
For GUUCCGUUGGCGUAAUGGUAACGCGUCUCCCUCCUAAGGAGAAGACUCCGGGUGUGAGUCCCGUACGGAACG [G48C U54G C55U], the yeast fitness was no more than 0.5.
GUUCCGUUGGCGUAAUGGUAACGCGUCUCCCUCCUAAGGAGAAGACUGAGGCUUCGAGUCCCGUACGGAACG [C49A G52C] gave a yeast fitness of 0.527.
Work on GUUCCGUUGGCGUAAUGGUAACGCGUCUCCCUCCUAAGGAGAAGACUCCGGGUUCGAGUCCCGUACCGAACG [G48C G67C] yielded a yeast fitness of 0.563.
For GUUCCGUUGGCGUAAUGGUAACGCGUCUCCCUCCUAAGGAGAAGACUGGGGGUUCGAGUUCUGAACGGAACG [C49G C60U C62U U64A], the yeast fitness was no more than 0.5.
In the case of GUUCCGUUGGCGUAAUGGUAACGCGUCUCCCUCCUAAGGAGAAGACUGAGGGUUCGAGUGCCGUACGGACCG [C49A C60G A70C], the yeast fitness is reported as no more than 0.5.
In the case of GUUCCGUUGGCGUAAUGGUAACGCGUCUCCCUCCUAAGGAGAAGACUGGGGGUUAGAGUCCCGUACGGAACG [C49G C55A], the yeast fitness is reported as 0.619.
For GUUCCGUUGGCGUAAUGGUAACGCGUCUCCCUCCUAAGGAGAAGACUGGGGAUUCGCGUCCCGUACGGAACG [C49G G52A A57C], the yeast fitness was no more than 0.5.
For GUUCCGUUGGCGUAAUGGUAACGCGUCUCCCUCCUAAGGAGAAGACUGAGAGUUAGAGUACCGUACGGAACG [C49A G51A C55A C60A], the yeast fitness was no more than 0.5.
In the case of GUUCCGUUGGCGUAAUGGUAACGCGUCUCCCUCCUAAGGAGAAGACUCCGGGUUCGAGUCCCAUGCGGAACG [G48C G63A A65G], the yeast fitness is reported as 0.71.
Work on GUUCCGUUGGCGUAAUGGUAACGCGUCUCCCUCCUAAGGAGAAGACUGGGGGUCCGAGUCCCGUACGGAACG [C49G U54C] yielded a yeast fitness of 1.01.
GUUCCGUUGGCGUAAUGGUAACGCGUCUCCCUCCUAAGGAGAAGACUGGGGGUUCGAGUCCCGUCCGGAACG [C49G A65C] showed a yeast fitness of 0.733.
GUUCCGUUGGCGUAAUGGUAACGCGUCUCCCUCCUAAGGAGAAGACUGAGGGUUCGAGUCUGGUACGGAACG [C49A C61U C62G] showed a yeast fitness of no more than 0.5.
For GUUCCGUUGGCGUAAUGGUAACGCGUCUCCCUCCUAAGGAGAAGACUGAGGGUUCGAGUACCGUACGGAACG [C49A C60A], the yeast fitness was 0.52.
GUUCCGUUGGCGUAAUGGUAACGCGUCUCCCUCCUAAGGAGAAGACUGGGGGUUCGAGUCCCGUACGUAACG [C49G G68U] gave a yeast fitness of 0.808.
For GUUCCGUUGGCGUAAUGGUAACGCGUCUCCCUCCUAAGGAGAAGACUGGGGGUUCGAGUCCCCUACGCAACG [C49G G63C G68C], the yeast fitness was no more than 0.5.
For GUUCCGUUGGCGUAAUGGUAACGCGUCUCCCUCCUAAGGAGAAGACUGGCGGUUCGAGUCCUGUACGGAACG [C49G G50C C62U], the yeast fitness was 0.539.
GUUCCGUUGGCGUAAUGGUAACGCGUCUCCCUCCUAAGGAGAAGACUGAGGGUUCGAGUCCCGUCCGGAACG [C49A A65C] gave a yeast fitness of 0.686.
For GUUCCGUUGGCGUAAUGGUAACGCGUCUCCCUCCUAAGGAGAAGACUGAGGGUUCGAGUCCCGUUCAGAACG [C49A A65U G67A], the yeast fitness was 0.529.
For GUUCCGUUGGCGUAAUGGUAACGCGUCUCCCUCCUAAGGAGAAGACUGAGCGUUCGAGACCCGUACGGAACG [C49A G51C U59A], the yeast fitness was no more than 0.5.
